Consider 2 molecules from ChEMBL document CHEMBL1134462, “Toward a rational design of peptide inhibitors of ribonucleotide reductase: structure-function and modeling studies” (J Med Chem, 2001).

A short description of test [1]: Relative dissociation constant evaluated against mouse Ribonucleotide Reductase (RR). The essentials: (§1)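 Competition of free ligand with column-bound FTLDADF (Sepharose mixed ~60:40 with underivatized Sepharose) for mouse R1. mR1 (4.4 μM) premixed with ligand (typically 100 μM) in 50 mM Tris pH 8.5, 10 mM DTT, 100 μM dTTP, held 30 min on spin column, then centrifuged. Eluted R1 measured by Bradford assay, duplicates; Kd derived from elution versus no-ligand control, expressed relative to AcFTLDADF standard.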

The nature of test [2]: Relative binding affinity evaluated against mouse Ribonucleotide Reductase (RR). The essentials: as §1

As to `CC(=O)N[C@@H](Cc1ccccc1)C(=O)N[C@H](C(=O)N[C@@H](CC(C)C)C(=O)N[C@@H](CC(=O)O)C(=O)N[C@@H](C)C(=O)N[C@@H](CC(=O)O)C(=O)N[C@@H](Cc1c[nH]cn1)C(=O)O)[C@H](C)O`, the Relative Kd in test [1] stood at 29. The Relative Ki in test [2] is greater than 20.
For the molecule `CC(=O)N[C@@H](Cc1ccccc1)C(=O)N[C@H](C(=O)N[C@@H](CC(C)C)C(=O)N[C@@H](CC(=O)O)C(=O)N[C@@H](C)C(=O)N[C@@H](CC(=O)O)C(=O)N[C@@H](Cc1ccccc1)C(=O)O)[C@H](C)O`, the Relative Kd in test [1] stood at 1. Besides, in test [2], the Relative Ki came to 1.
